# Assay outcomes: PubChem BioAssay, several laboratories
# Hits are enriched below; roughly 1.1% of the tested compounds scored in any of these assays.
# Diaphorase inh: counter-screen for diaphorase-based assays: diaphorase inhibitors and chemical oxidizers | AID 1217 | diaphorase resazurin-to-resorufin fluorescence, NADH, 16 min; bacterial (C. kluyveri) enzyme, not human | 190,000 tested, 0.69% active | inhibition, % at 20 µM;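 active = primary screen inhibition at 20 µM above a set limit, cut at about 50% in these data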;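 also: plate controls were DMSO with full reaction for no effect and wells lacking NADH for full effect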
#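 Test system: Clostridium kluyveri diaphorase enzyme / Quantity: diaphorase at 0.14 U/mL in enzyme working solution / Incubation: 16-min room-temperature incubation before reading / Benchmarks: NADH-free wells as positive control, DMSO-only neutral wells / Signal: resorufin fluorescence 544/590 nm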
# Redox H2O2 prof: compounds producing H2O2 with reducing agent – biochemical, NIH compound library profiling, artefact control for MLSCN library redox annotation, primary screen; AID 878; 200,000 tested, 0.03% active; DTT-dependent redox cycling H2O2, phenol red/HRP absorbance; 100% = 100 µM peroxide control, 0% = buffer; activation, % at 10 µM;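 active = activation of at least 50% relative to the plate's high and low controls in the primary single-dose screen; inactive = activation below 50%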;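 also: compound incubated with DTT at 0.8 mM final as the reducing agent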
# Diaphorase act: counter-screen for diaphorase-based assays: diaphorase activators and chemical reducers; activation factor at 20 µM; 190,000 tested, 0.005% active; Diaphorase/resazurin coupled assay, resorufin fluorescence, 16 min; stronger effect = higher value; 1 = vehicle wells, 0 = NADH-free wells;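 active = diaphorase activity raised at least twofold by the compound at 20 µM; inactive = activation factor below 2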
#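 Assay system: Purified diaphorase enzyme from Clostridium kluyveri | Amount: Enzyme 0.07 U/mL final | Dosing: Compound 20 µM once, DMSO 1% | Timing: 16 min reaction at room temperature | Detection: Fluorescence, excitation 544 nm and emission 590 nm | Evaluation: Higher resorufin formation from activation or reduction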
# PMI act: phosphomannose isomerase (human) activation. activation factor at 20 µM. 190,000 tested, 0.005% active. P34949. AID 1214. purified human PMI, coupled resazurin fluorescence, 20 min; stronger effect = higher value; 1 = vehicle control, 0 substrate-free wells;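 active = activation factor of 2 or more at 20 µM, relative to plate controls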
# Target sequence (P34949 whole entry, looked up): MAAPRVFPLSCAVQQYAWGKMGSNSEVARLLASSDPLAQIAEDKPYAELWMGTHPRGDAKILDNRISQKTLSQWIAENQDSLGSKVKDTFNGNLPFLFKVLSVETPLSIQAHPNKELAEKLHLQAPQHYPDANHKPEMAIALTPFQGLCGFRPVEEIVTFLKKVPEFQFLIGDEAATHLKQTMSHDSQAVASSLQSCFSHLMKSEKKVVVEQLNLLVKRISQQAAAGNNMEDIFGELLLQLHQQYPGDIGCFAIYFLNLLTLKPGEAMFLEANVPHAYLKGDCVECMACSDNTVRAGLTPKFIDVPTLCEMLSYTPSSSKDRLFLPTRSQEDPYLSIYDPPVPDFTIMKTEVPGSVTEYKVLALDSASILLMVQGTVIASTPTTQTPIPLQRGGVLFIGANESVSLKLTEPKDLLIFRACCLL
# PMI act hi M6P: activators of human phosphomannose isomerase at near-saturating mannose 6-phosphate; AID 1216; activation factor at 20 µM; 190,000 tested, 0.34% active; coupled PMI enzyme assay, resazurin fluorescence, 20 min; stronger effect = higher value; 1 = untreated enzyme, 0 = substrate-free blank;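 active = activation factor of 2 or more at 20 µM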
#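 test system = human PMI in coupled enzyme assay | medium = HEPES-buffered pH 7.4 with magnesium and detergent | also added = 1.0 mM mannose-6-phosphate substrate with 0.22 mM NADP+ | compound = 20 µM single dose | times = 20 min incubation at room temperature | measured by = resorufin fluorescence (Ex 544/Em 590 nm) from resazurin via diaphorase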
# G6PDH CS: counter-screen for G6PDH assay hits: L. mesenteroides G6PDH inhibition; Purified L. mesenteroides G6PDH, diaphorase/resazurin coupled fluorescence, 45 min; inhibition, % at 5 µM; 200,000 tested, 0.12% active; AID 1020; in the data active = inhibition above about 50%
# Starred values were filed as active, the others as inactive.
SMILES,Diaphorase inh,Redox H2O2 prof,Diaphorase act,PMI act,PMI act hi M6P,G6PDH CS
N=c1c(C(=O)NCc2ccco2)cc2c(=O)n3ccccc3nc2n1Cc1ccc(Cl)cc1,11,15,0.9,1.1,0.9,-3
CC(=O)c1c(N)[nH]c(-c2ccccc2)nc1=S,50*,0,0.5,1,1,-4
O=c1c(/C=N/Nc2ccccc2)c(Sc2nnnn2-c2ccccc2)nc2ccccn12,21,1,0.8,1.4,2*,3
Fc1ccc(NC(=S)Nc2cccc3cnccc23)cc1,44,1,0.6,0.9,1.1,51*
CC1=CC(=Nc2c(C)n(C)n(-c3ccccc3)c2=O)C=C(C)C1=O,70*,1,0.3,0.2,0.4,2
CCOc1cc(CNc2ccc(O)cc2)ccc1OCc1ccc(Cl)cc1Cl,66*,2,0.3,0.5,0.7,-38
CCOc1cc(CNc2ccc(N3CCCC3)cc2)cc(Cl)c1OC,68*,0,0.3,0.2,0.3,10
O=C1C(=O)c2c(C(=O)c3ccccc3)coc2-c2ccccc21,62*,0,0.4,0.3,0.4,61*
O=C1c2ccccc2NC2(CCCC2)N1O,2,0,1,1.2,1.2,7
CC(C)n1c2ccccc2c2nnc(SCC(=O)OCN3C(=O)c4ccccc4C3=O)nc21,57*,3,0.4,1,1,-5
CN(C)c1cccc2c(C=C(C#N)C#N)ccc(N(C)C)c12,62*,0,0.4,0.7,0.4,14
O=C(O)c1cc(-c2cccs2)[nH]n1,13,0,0.9,1,1,12
N=c1c(C(=O)NCc2ccc(F)cc2)cc2c(=O)n3ccccc3nc2n1Cc1ccco1,51*,-2,0.5,1.2,1.2,-7
CCN(CC(=O)Nc1cccc(C#N)c1)CC(=O)Nc1cccc(OC)c1,6,0,0.9,1.1,1.1,8
Cn1c(N=NC(=O)c2ccccc2)c(O)c2ccccc21,14,0,0.9,1.1,1,-7
CN(CCO)c1nc(N)c2c(N)nc3c(c2c1C#N)CC(=O)N3C1CCCC1,42,0,0.6,0.4,0.5,37
Oc1cccc2cc3cccc(O)c3c(O)c12,8,-1,0.9,1.8,2.2*,6
COc1ccc(CCNC(=O)c2ccc3nc(-c4ccco4)c(-c4ccco4)nc3c2)cc1OC,66*,1,0.3,1,1,16
Cc1ccc(S(=O)(=O)NNc2ccccc2)cc1,26,2,0.7,1.1,2.1*,1
C(=Nc1cccc2c(N=Cc3ccco3)cccc12)c1ccco1,81*,-2,0.2,0.2,0.2,11
O=C(O)c1ccccc1C(=O)NNc1ccc(F)cc1,14,2,0.9,1.4,1.7,4
Cn1cccc1/C=N/n1c(-c2ccc(Cl)cc2)n[nH]c1=S,28,2,0.7,0.8,0.8,-14
CSc1cccc(NC(=S)NCCCN2CCN(c3ccc(F)cc3)CC2)c1,8,-2,0.9,1,0.9,0
COc1cc(C(Nc2ccccn2)c2ccc3ccc(C)nc3c2O)cc(OC)c1O (stereo unspecified),63*,-1,0.4,0.6,0.4,61*
O=C(O)Cc1ccc(C(=O)c2ccccc2)s1,9,-3,0.9,1.1,1.2,3
SMILES,Diaphorase inh,Redox H2O2 prof,Diaphorase act,PMI act,PMI act hi M6P,G6PDH CS
COc1ccc(Br)cc1C1CC(=O)N2CN(C)CSC2=C1C#N (stereo unspecified),43,-3,0.6,0.7,0.5,20
CC1(C)Cc2ccccc2C(/C(C#N)=N/O)=N1,5,0,0.9,1,1,5
c1cc2c3c(cccc3c1)C(N1CCCCC1)=N2,43,0,0.6,0.7,0.4,52*
C/C(=C\c1ccccc1)C(=O)NCCc1ccccc1,11,-1,0.9,0.9,0.9,8
O=C1NN=C(CSc2n[nH]c(=S)s2)CS1,31,0,0.7,0.9,2.1*,1
CCNC(=O)CCSc1nnc(-c2ccco2)o1,1,-1,1,1,1,-5
COc1cccc(NC(=O)c2cc(CN3C(=O)c4ccccc4C3=O)ccc2OC)c1,10,0,0.9,1,1,-6
C=CCn1c(C)c(C(C)=O)c(N2CCCC2)nc1=S,56*,1,0.4,0.9,0.8,4
COc1ccc(CCN=C(NS(=O)(=O)c2ccccc2)c2ccccc2)cc1OC,-4,0,1,1,1,2
CCOC(=O)C1(C)/C(=N/Nc2ccc(Cl)cc2)C(=O)C(=O)N1c1ccccc1 (stereo unspecified),12,-1,0.9,1.6,2.2*,-8
O=C1CCC2(CC1)NC(=O)N(c1ccccc1)N2,17,-1,0.8,1.7,2.6*,3
Oc1ccc(/C=N/N2CCOCC2)c(O)c1O,69*,-1,0.3,0.3,0.3,52*
CCOc1cccc(CNc2ccc(O)cc2)c1OCc1ccc(Cl)cc1,44,-3,0.6,0.5,0.4,13
Cc1ccc2cc(C(c3nnnn3C(C)(C)C)N3CCCCCC3)c(=O)[nH]c2c1 (stereo unspecified),52*,-1,0.5,1.1,1.5,15
CC1CCN(c2nc(Cl)nc(Nc3ccc([N+](=O)[O-])cc3)n2)CC1,20,1,0.8,0.9,0.9,3
O=C(CSc1ccccc1C(=O)O)c1ccc([N+](=O)[O-])cc1,4,0,1,1.9,2.2*,4
Cc1cccc(NC(=O)CCCn2c(=S)[nH]c3ccccc3c2=O)c1,4,0,1,1.1,1.1,1
CCOC(=O)CN(c1cc([N+](=O)[O-])ccc1OC)S(C)(=O)=O,-4,-1,1,1,1,10
NC(=O)Cn1nnc(-c2ccc(CN3CCCCC3)cc2)n1,0,-1,1,1,1.1,1
CN=c1scc(-c2cccs2)n1/N=C/c1ccc(O)c(O)c1O,68*,2,0.3,0.3,0.7,-15
O=C(CCC1CCCC1)Nc1nnc(-c2ccc3c(c2)OCO3)s1,1,1,1,0.9,1,6
CC(=O)N(\C=C/C=C/C=C1\Sc2ccccc2C1=O)c1ccccc1,53*,-1,0.5,0.7,0.6,3
C=CCNc1nc(=S)[nH]c2cc(OC)c(OC)cc12,19,-2,0.8,1,1,-8
